ChEMBL document CHEMBL1148785, “Second generation tetrahydroquinoline-based protein farnesyltransferase inhibitors as antimalarials” (J Med Chem, 2007)
Values joined by “and” are separate entries in the source; they are usually repeats but may differ in a detail not shown here. Equal values may be shown once.

Assays:
[1] = test system: Plasmodium falciparum; test: Inhibition of Plasmodium falciparum protein farnesyltransferase at 50 nM by scintillation proximity assay
[2] = test system: Plasmodium falciparum; test: Inhibition of Plasmodium falciparum protein farnesyltransferase at 5 nM by scintillation proximity assay
[3] = test system: Plasmodium falciparum; test: Inhibition of Plasmodium falciparum protein farnesyltransferase at 0.5 nM by scintillation proximity assay
[4] = test system: Plasmodium falciparum; test: Antimalarial activity against Plasmodium falciparum 3D7; type: functional; conditions: read-out: ED50 (the source's name)
Outline: (§1)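 Asynchronous culture in type A+ erythrocytes at 0.5% parasitemia and 0.5% hematocrit, grown in RPMI-1640 with 20% heat-inactivated human A+ plasma. Compound was serially diluted from a top final 5 µM, with DMSO vehicle as 100% growth. Plates ran 48 h at 37 °C under 5% CO2/5% O2/90% N2, then [3H]-hypoxanthine (0.3 µCi) for 24 h. Filter-harvested counts were corrected for the uninfected-RBC background. ED50 by linear regression; duplicates averaged.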

[5] = test system: Plasmodium falciparum; test: Antimalarial activity against Plasmodium falciparum K1; type: functional; conditions: read-out: ED50 (the source's name); outline: as §1

| SMILES | inhibition [1] | inhibition [2] [%] | inhibition [3] [%] | EC50 ([4]; Plasmodium falciparum, 3D7) [nM] | EC50 ([5]; Plasmodium falciparum, K1) [nM] | EC50 [4] [nM] | EC50 [5] [nM] |
| --- | --- | --- | --- | --- | --- | --- | --- |
| COC(=O)NCCN(C1Cc2cc(C#N)ccc2N(Cc2cncn2C)C1)S(=O)(=O)c1ccccn1 (stereo not given) | 90% | 47 | 14 | 510 | 400 | – | – |
| Cn1cncc1CN1CC(N(Cc2ccc(Br)cc2)S(=O)(=O)c2ccccn2)Cc2cc(C#N)ccc21 (stereo not given) | 66% | 15 | – | 520 | 750 | – | – |
| Cc1ccsc1S(=O)(=O)N(Cc1ccc(S(C)(=O)=O)cc1)C1Cc2cc(C#N)ccc2N(Cc2cncn2C)C1 (stereo not given) | 97% | 55 | 13 | 830 | – | – | – |
| Cn1cnc(CN2CC(N(CC3CCN(C(=O)OC(C)(C)C)CC3)S(=O)(=O)c3cn(C)cn3)Cc3cc(-c4ccccc4)ccc32)c1 (stereo not given) | 33% | 10 | 0 | 860 | – | – | – |
| CN(C)CC(=O)N(Cc1ccccc1F)C1Cc2cc(C#N)ccc2N(Cc2cncn2C)C1 (stereo not given) | – | 16 | 0 | 2700 | – | – | – |
| Cc1oncc1CN(C1Cc2cc(C#N)ccc2N(Cc2cncn2C)C1)S(=O)(=O)c1ccccn1 (stereo not given) | 94% | 62 | – | 450 | 2800 | – | – |
| Cc1c(S(=O)(=O)N(Cc2cc(Br)ccc2F)C2Cc3cc(C#N)ccc3N(Cc3cncn3C)C2)ncn1C (stereo not given) | 98% | 87 | 13 | 850 | – | – | – |
| Cn1cncc1CN1CC(N(CC2CCNCC2)S(=O)(=O)c2ccccn2)Cc2cc(C#N)ccc21 (stereo not given) | 18% | 6 | 0 | – | – | – | – |
| COC(=O)c1ccc(CN(C2Cc3cc(C#N)ccc3N(Cc3cncn3C)C2)S(=O)(=O)c2cn(C)cn2)cc1 (stereo not given) | 62% | 10 | 1 | – | – | – | – |
| Cn1cncc1CN1CC(N(CCCCN2C(=O)c3ccccc3C2=O)S(=O)(=O)c2ccccn2)Cc2cc(C#N)ccc21 (stereo not given) | 92% | 63 | – | 820 | 3600 | – | – |
| Cn1cnc(S(=O)(=O)N(Cc2ccccc2F)C2Cc3cc(C#N)ccc3N(Cc3cncn3C)C2)c1 (stereo in doubt; 212) [listing 1 of 2 here] | 96% | 76 | 12 | – | – | – | – |
| Cn1cncc1CN1CC(N(Cc2ccc(C(F)(F)F)o2)S(=O)(=O)c2ccccn2)Cc2cc(C#N)ccc21 (stereo not given) | 84% | 39 | – | 750 | 690 | – | – |
| Cn1cncc1CN1CC(N(Cc2cccc(-n3cccn3)c2)S(=O)(=O)c2ccccn2)Cc2cc(C#N)ccc21 (stereo not given) | 90% | 52 | – | 850 | 850 | – | – |
| COC(=O)N(Cc1ccccc1F)C1Cc2cc(C#N)ccc2N(Cc2cncn2C)C1 (stereo not given) | 26% | 9 | 6 | 2900 | – | – | – |
| COC(=O)N1CCC(CN(C2Cc3cc(C#N)ccc3N(Cc3cncn3C)C2)S(=O)(=O)c2ccccn2)CC1 (stereo not given) | 98% and 100% (2×) | – | – | – | – | – | – |
| Cn1cncc1CN1CC(N(CC(N)=O)S(=O)(=O)c2ccccn2)Cc2cc(C#N)ccc21 (stereo not given) | 82% | 37 | – | 1600 | 2200 | – | – |
| CCS(=O)(=O)c1ccc(CN(C2Cc3cc(C#N)ccc3N(Cc3cncn3C)C2)S(=O)(=O)c2ncn(C)c2C)cc1 (stereo not given) | 97% | 76 | 10 | 640 | – | – | – |
| Cn1cnc(CN2CC(N(CC3CCN(C(=O)OC(C)(C)C)CC3)S(=O)(=O)c3ccccn3)Cc3cc(-c4ccccc4)ccc32)c1 (stereo not given) | 22% | 15 | 0 | 2700 | – | – | – |
| Cn1cnc(S(=O)(=O)N(Cc2ccccc2F)C2Cc3cc(C#N)ccc3N(Cc3cncn3C)C2)c1 (stereo in doubt; 110) [listing 1 of 2 here] | – | – | – | – | – | 18 | 18 |
| CNC(=O)c1ccc2c(c1)CC(N(CC(=O)NC(C)(C)C)S(=O)(=O)c1cn(C)cn1)CN2Cc1cncn1C (stereo not given) | 69% | 20 | 12 | 1200 | – | – | – |
| Cn1cncc1CN1CC(N(CCN2C(=O)c3ccccc3C2=O)S(=O)(=O)c2ccccn2)Cc2cc(C#N)ccc21 (stereo not given) | 96% | 77 | 46 | 1880 | – | – | – |
| Cn1cnc(S(=O)(=O)N(Cc2ccccc2F)C2Cc3cc(C#N)ccc3N(Cc3cncn3C)C2)c1 (stereo in doubt; 110) [listing 2 of 2 here] | 100% | 99 | 65 | – | – | – | – |
| Cn1cnc(S(=O)(=O)N(Cc2ccccc2F)C2Cc3cc(C#N)ccc3N(Cc3cncn3C)C2)c1 (stereo in doubt; 212) [listing 2 of 2 here] | – | – | – | – | – | 580 | 500 |
| Cn1cncc1CN1CC(N(Cc2cccc(-n3cncn3)c2)S(=O)(=O)c2ccccn2)Cc2cc(C#N)ccc21 (stereo not given) | 53% | 11 | – | 450 | 590 | – | – |
| Cn1cncc1CN1CC(N(Cc2ccc(S(C)(=O)=O)cc2)S(=O)(=O)c2cccc(F)c2)Cc2cc(C#N)ccc21 (stereo not given) | 96% | 67 | 8 | 600 | – | – | – |
| Cn1cnc(S(=O)(=O)N(CC(=O)NC(C)(C)C)C2Cc3cc(C(=O)NCc4ccccc4)ccc3N(Cc3cncn3C)C2)c1 (stereo not given) | 59% | 1 | 0 | 4600 | – | – | – |
| CCC(C)NC(=O)c1ccc2c(c1)CC(N(CC(=O)NC(C)(C)C)S(=O)(=O)c1cn(C)cn1)CN2Cc1cncn1C (stereo not given) | 35% | 2 | 0 | > 5000 | – | – | – |

More lines, in order of falling EC50 ([4]; Plasmodium falciparum, 3D7), values ahead:

| inhibition [1] | inhibition [2] [%] | inhibition [3] [%] | EC50 ([4]; Plasmodium falciparum, 3D7) [nM] | EC50 ([5]; Plasmodium falciparum, K1) [nM] | EC50 [4] [nM] | EC50 [5] [nM] | SMILES |
| --- | --- | --- | --- | --- | --- | --- | --- |
| 99% | 90 | 30 | 390 | – | – | – | Cn1cnc(S(=O)(=O)N(Cc2ccc(S(=O)(=O)c3ccccc3)cc2)C2Cc3cc(C#N)ccc3N(Cc3cncn3C)C2)c1 (stereo not given) |
| – | 66 | 13 | 340 | – | – | – | Cn1cncc1CN1CC(N(Cc2ccccc2F)C(=O)c2cnns2)Cc2cc(C#N)ccc21 (stereo not given) |
| 93% | 54 | – | 330 | 340 | – | – | Cn1cnc(S(=O)(=O)N(Cc2ccc(-n3cncn3)cc2)C2Cc3cc(C#N)ccc3N(Cc3cncn3C)C2)c1 (stereo not given) |
| 98% | 28 | 84 | 320 | 150 | – | – | Cn1cncc1CN1CC(N(CC2CCN(C(=O)NC(C)(C)C)CC2)S(=O)(=O)c2ccccn2)Cc2cc(C#N)ccc21 (stereo not given) |
| 56% | 19 | 11 | 290 | – | – | – | COCC(=O)N(Cc1ccccc1F)C1Cc2cc(C#N)ccc2N(Cc2cncn2C)C1 (stereo not given) |
| 99% | 84 | 25 | 230 | – | – | – | COC(=O)NCCCCN(C1Cc2cc(C#N)ccc2N(Cc2cncn2C)C1)S(=O)(=O)c1ccccn1 (stereo not given) |
| 97% | 83 | 17 | 185 | 340 | – | – | COc1ccc(S(=O)(=O)N(Cc2ccc(S(C)(=O)=O)cc2)C2Cc3cc(C#N)ccc3N(Cc3cncn3C)C2)cc1 (stereo not given) |
| – | 45 | 22 | 150 | 140 | – | – | Cn1cnc(S(=O)(=O)N(CC(=O)OC(C)(C)C)C2Cc3cc(C#N)ccc3N(Cc3cncn3Cc3ccccc3)C2)c1 (stereo not given) |
| 97% | 69 | – | 143 | 617 | – | – | Cn1cncc1CN1CC(N(Cc2cccc(-n3cccc3)c2)S(=O)(=O)c2ccccn2)Cc2cc(C#N)ccc21 (stereo not given) |
| 97% | 66 | – | 140 | 600 | – | – | Cc1nn(-c2ccccc2)nc1CN(C1Cc2cc(C#N)ccc2N(Cc2cncn2C)C1)S(=O)(=O)c1ccccn1 (stereo not given) |
| 93% | – | – | 120 | – | – | – | Cn1cnc(S(=O)(=O)N(Cc2ccccc2)C2Cc3cc(C#N)ccc3N(Cc3cnc[nH]3)C2)c1 (stereo not given) |
| 94% | – | – | 120 | – | – | – | C=C(Br)CN(C1Cc2cc(C#N)ccc2N(Cc2cnc[nH]2)C1)S(=O)(=O)c1cn(C)cn1 (stereo not given) |
| 95% | 89 | – | 105 | 490 | – | – | Cn1cncc1CN1CC(N(Cc2cccnc2)S(=O)(=O)c2ccccn2)Cc2cc(C#N)ccc21 (stereo not given) |
| 99% | 93 | 48 | 100 | – | – | – | COC(=O)N1CCC(CN(C2Cc3cc(C#N)ccc3N(Cc3cncn3C)C2)S(=O)(=O)c2cccnc2)CC1 (stereo not given) |
| – | 88 | 39 | 75 | – | – | – | Cn1cncc1CN1CC(N(Cc2ccccc2F)C(=O)c2c[nH]cn2)Cc2cc(C#N)ccc21 (stereo not given) |
| 99% | 94 | 18 | 60 | 230 | – | – | Cn1cnc(S(=O)(=O)N(Cc2cccc3nsnc23)C2Cc3cc(C#N)ccc3N(Cc3cncn3C)C2)c1 (stereo not given) |
| 100% | 100 | 77 | 40 | – | – | – | CCS(=O)(=O)c1ccc(CN(C2Cc3cc(C#N)ccc3N(Cc3cncn3C)C2)S(=O)(=O)c2cn(C)cn2)cc1 (stereo not given) |
| 96% | 67 | 15 | 38 | – | – | – | COC(=O)N1CCC(CN(C2Cc3cc(C#N)ccc3N(Cc3cncn3C)C2)S(=O)(=O)c2nccn2C)CC1 (stereo not given) |
| 98% | 97 | – | 14 | 18 | – | – | Cn1cnc(S(=O)(=O)N(CCN2C(=O)c3ccccc3C2=O)C2Cc3cc(C#N)ccc3N(Cc3cncn3C)C2)c1 (stereo not given) |
| 97% | 95 | 54 | 9 | 4.5 | – | – | COC(=O)N1CCC(CN(C2Cc3cc(C#N)ccc3N(Cc3cncn3C)C2)S(=O)(=O)c2cn(C)cn2)CC1 (stereo not given) |
